# Results from PMC7141409 (Journal of biomolecular NMR, 2019).
# Experiments:
# [1] = chymotrypsin-based two-step assay; cited from earlier work
# [2] = tested on: ^15N-OsIAA11^72−125 (W104-P105 peptide bond); assay: Nzz-exchange: catalyzed cis-trans exchange of W104-P105; assay type: biochemical, rice
# Procedure, shortened: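 15N-labeled OsIAA11 72–125 substrate (800μM) with 16μM enzyme (LRT2 mutant or homolog) in NMR buffer (50mM KCl, 20mM KPO4, 3mM TCEP, 5mM NaN3, 0.1% protease inhibitor cocktail, pH=6.67). Protein concentrations were set by A280 using theoretical extinction coefficients. Nzz-exchange spectra were processed to give the observed cis-trans exchange rate (kexobs) of the W104-P105 bond with uncertainties.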
substance,measurement,setting,value
hCypA W121A: hCypA W121A mutant,Catalytic activity on W-P substrate,[1],negligible catalytic activity
hCypA: human cyclophilin A [reference compound],Nzz exchange crosspeaks / activity,"[2]; 16μM enzyme, 800μM OsIAA11^72–125",clear exchange crosspeaks
same,Nzz-measured kexobs,"[2]; 1H-15N Nzz exchange, 16μM enzyme, 800μM OsIAA11^72–125, NMR buffer pH=6.67",0.69 ± 0.04 s⁻¹
same,Activity relative to WT LRT2 on OsIAA11,"[2]; Nzz, % of WT LRT2 activity",110%
